# Laboratory results as given in ChEMBL document CHEMBL4602702, “Red-Emitting Dibenzodiazepinone Derivatives as Fluorescent Dualsteric Probes for the Muscarinic Acetylcholine M2 Receptor” (J Med Chem, 2020).
# pIC50, pKd, pKi: −log10 of the molar value. Active and inactive are the calls of the source. The rule behind the calls is not given here.
# What was measured:
# [1] = biological target: T1, Muscarinic acetylcholine receptor M1 (Homo sapiens, UniProt P11229); assay: Displacement of [3H]-NMS from human muscarinic M1 receptor stably expressed in CHO-K9 cells by radioligand competitive binding assay; format: cell-based
# T1 sequence (P11229 whole entry): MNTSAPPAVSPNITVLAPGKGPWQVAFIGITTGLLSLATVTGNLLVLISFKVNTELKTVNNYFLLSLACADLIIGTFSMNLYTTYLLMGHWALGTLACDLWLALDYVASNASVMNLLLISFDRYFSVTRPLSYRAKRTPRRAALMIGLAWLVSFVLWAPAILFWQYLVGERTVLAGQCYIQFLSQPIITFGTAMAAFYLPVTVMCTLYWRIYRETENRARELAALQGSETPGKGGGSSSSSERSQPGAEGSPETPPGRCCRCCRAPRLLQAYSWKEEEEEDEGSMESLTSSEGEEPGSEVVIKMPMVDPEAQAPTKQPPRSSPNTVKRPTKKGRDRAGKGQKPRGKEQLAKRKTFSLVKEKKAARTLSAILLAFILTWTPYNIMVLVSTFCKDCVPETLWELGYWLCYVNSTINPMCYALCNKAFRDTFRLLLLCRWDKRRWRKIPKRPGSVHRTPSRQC
# How it was run: (§1)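 Equilibrium competition binding at live CHO-hMxR cells with [3H]NMS at M1 0.2, M2 0.2, M3 0.2, M4 0.1, M5 0.3 nM. […] Four-parameter logistic fit converted to pKi; at least three experiments in triplicate (some two).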
# [2] = biological target: T2, Muscarinic acetylcholine receptor M2 (Homo sapiens, UniProt P08172); assay: Displacement of [3H]-NMS from human muscarinic M2 receptor stably expressed in CHO-K9 cells by radioligand competitive binding assay; format: cell-based; how it was run: as §1
# T2 sequence (P08172 whole entry): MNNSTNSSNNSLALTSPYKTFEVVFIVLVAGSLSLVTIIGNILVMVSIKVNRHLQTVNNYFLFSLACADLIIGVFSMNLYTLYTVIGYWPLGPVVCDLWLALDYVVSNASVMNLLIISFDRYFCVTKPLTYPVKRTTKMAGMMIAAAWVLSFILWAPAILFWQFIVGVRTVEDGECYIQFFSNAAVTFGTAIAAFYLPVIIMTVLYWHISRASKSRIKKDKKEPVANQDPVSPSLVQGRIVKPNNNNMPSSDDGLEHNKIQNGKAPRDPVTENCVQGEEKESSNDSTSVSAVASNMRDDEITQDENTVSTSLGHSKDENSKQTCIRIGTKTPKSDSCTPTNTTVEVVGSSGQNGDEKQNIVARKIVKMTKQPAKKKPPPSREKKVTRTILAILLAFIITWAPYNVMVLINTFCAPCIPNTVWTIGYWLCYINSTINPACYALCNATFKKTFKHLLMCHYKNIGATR
# [3] = biological target: Muscarinic acetylcholine receptor M3 (Homo sapiens, UniProt P20309); assay: Displacement of [3H]-NMS from human muscarinic M3 receptor stably expressed in CHO-K9 cells by radioligand competitive binding assay; format: cell-based; how it was run: as §1
# [4] = biological target: T3, Muscarinic acetylcholine receptor M4 (Homo sapiens, UniProt P08173); assay: Displacement of [3H]-NMS from human muscarinic M4 receptor stably expressed in CHO-K9 cells by radioligand competitive binding assay; format: cell-based; how it was run: as §1
# T3 sequence (P08173 whole entry): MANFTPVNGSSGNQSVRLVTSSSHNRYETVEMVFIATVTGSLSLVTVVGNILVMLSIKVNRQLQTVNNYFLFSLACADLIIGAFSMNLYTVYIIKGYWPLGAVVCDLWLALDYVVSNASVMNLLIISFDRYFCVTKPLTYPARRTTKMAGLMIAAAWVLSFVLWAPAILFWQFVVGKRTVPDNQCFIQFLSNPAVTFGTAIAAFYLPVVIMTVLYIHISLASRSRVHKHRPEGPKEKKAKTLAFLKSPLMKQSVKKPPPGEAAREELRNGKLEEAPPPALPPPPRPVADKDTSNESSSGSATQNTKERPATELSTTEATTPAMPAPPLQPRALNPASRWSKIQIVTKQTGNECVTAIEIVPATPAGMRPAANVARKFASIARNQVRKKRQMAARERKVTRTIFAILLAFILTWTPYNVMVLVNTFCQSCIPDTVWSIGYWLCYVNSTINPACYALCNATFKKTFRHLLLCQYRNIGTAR
# [5] = biological target: T4, Muscarinic acetylcholine receptor M5 (Homo sapiens, UniProt P08912); assay: Displacement of [3H]-NMS from human muscarinic M5 receptor stably expressed in CHO-K9 cells by radioligand competitive binding assay; format: cell-based; how it was run: as §1
# T4 sequence (P08912 whole entry): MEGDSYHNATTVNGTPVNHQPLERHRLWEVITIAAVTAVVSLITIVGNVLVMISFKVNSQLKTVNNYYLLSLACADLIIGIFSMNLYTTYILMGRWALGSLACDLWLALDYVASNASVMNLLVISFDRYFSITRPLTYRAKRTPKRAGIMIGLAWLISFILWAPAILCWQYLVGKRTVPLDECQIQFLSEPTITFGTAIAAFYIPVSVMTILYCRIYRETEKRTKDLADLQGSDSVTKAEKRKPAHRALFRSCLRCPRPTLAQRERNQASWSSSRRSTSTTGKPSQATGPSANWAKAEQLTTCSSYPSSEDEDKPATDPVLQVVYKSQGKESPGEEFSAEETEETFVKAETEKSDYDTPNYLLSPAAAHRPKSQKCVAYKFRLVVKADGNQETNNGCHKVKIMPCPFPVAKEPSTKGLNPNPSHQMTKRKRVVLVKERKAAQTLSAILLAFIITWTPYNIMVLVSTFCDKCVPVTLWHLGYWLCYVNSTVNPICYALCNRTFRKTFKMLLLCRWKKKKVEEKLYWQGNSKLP
# [6] = biological target: T2, Muscarinic acetylcholine receptor M2; assay: Binding affinity to human muscarinic M2 receptor expressed in […] cells incubated in dark at 22 degree C for 2 hrs by FACSCalibur flow cytometric saturation binding study; format: cell-based; settings: for pKd: read-out: Kd
# [7] = biological target: T5, Muscarinic acetylcholine receptor M2 (Homo sapiens) (UniProt P08172); assay: Binding affinity to human muscarinic M2 receptor expressed in […] cells assessed as unspecific binding at Kd incubated in dark at 22 degree C for 2 hrs in presence of atropine by FACSCalibur flow cytometric saturation binding study relative to control; format: cell-based
# T5 sequence (whole entry): T2 sequence (P08172 whole entry)
# [8] = Chemical stability of compound in PBS buffer assessed as retention time at pH 7.4 and 22 degree C measured up to 48 hrs by RP-HPLC analysis; format: physicochemical; settings: pH 7.4, 48 h
# How it was run: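 Fluorescent ligand stability checked in PBS pH 7.4 over 48 h by RP-HPLC on a C18 column with an aqueous TFA/acetonitrile gradient, oven at 25 °C, detection at 220 nm.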
# [9] = biological target: T2, Muscarinic acetylcholine receptor M2; assay: Antagonist activity at human muscarinic M2 receptor expressed in HEK293 cells co-expressing HA-Galphaq/i5 assessed as inhibition of carbachol-induced IP1 accumulation at 37 degree C pre-incubated for 30 mins followed by carbachol addition and measured after 60 mins by HTRF assay; format: functional, cell-based
# [10] = biological target: T2, Muscarinic acetylcholine receptor M2; assay: Antagonist activity at human muscarinic M2 receptor expressed in HEK293 cells co-expressing HA-Galphaq/i5 assessed as inhibition of carbachol-induced IP1 accumulation at 22 degree C pre-incubated for 180 mins followed by carbachol addition and further incubated at 37 degree C for 90 mins by HTRF assay; format: functional, cell-based
# How it was run: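 HEK-hM2-Gαqi5-HA cells (transient transfection) preincubated with antagonist at 22 °C for 180 min, then carbachol 0.3 μM (≈EC80) added and incubation continued at 37 °C for 90 min. Readout is inhibition of IP1 accumulation as pIC50, mean ± SEM of n independent experiments, each in duplicate.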
# [11] = biological target: T3, Muscarinic acetylcholine receptor M4; assay: Antagonist activity at human muscarinic M4 receptor expressed in HEK293 cells co-expressing HA-Galphaq/i5 assessed as inhibition of carbachol-induced IP1 accumulation at 22 degree C pre-incubated for 180 mins followed by carbachol addition and further incubated at 37 degree C for 90 mins by HTRF assay; format: functional, cell-based
# [12] = biological target: T5, Muscarinic acetylcholine receptor M2 (Homo sapiens); assay: Agonist activity at human muscarinic M2 receptor expressed in HEK293 cells co-expressing HA-Galphaq/i5 assessed as induction of Galphaq/i5-mediated IP1 accumulation by HTRF assay; format: functional, cell-based
# How it was run: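 HEK-293 cells transiently co-transfected with hM2R and hybrid Gαqi5-HA, run in agonist mode at 37 °C; IP1 accumulation measured. Carbachol control from 14 independent experiments in duplicate; test ligands from three or four independent experiments in duplicate.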
# [13] = biological target: T2, Muscarinic acetylcholine receptor M2; assay: Binding affinity to human muscarinic M2 receptor expressed in CHO-K9 cells incubated in dark measured after 60 mins by Hoechst H33342 dye based confocal plate reader assay; format: cell-based
# How it was run: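 Live CHO-hMxR cells (M1 or M2) incubated with fluorescent ligand at 22 °C in the dark for 1 h, washed, then imaged at once by high-content confocal plate reader.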
# Sequence of Muscarinic acetylcholine receptor M3 (P20309 whole entry): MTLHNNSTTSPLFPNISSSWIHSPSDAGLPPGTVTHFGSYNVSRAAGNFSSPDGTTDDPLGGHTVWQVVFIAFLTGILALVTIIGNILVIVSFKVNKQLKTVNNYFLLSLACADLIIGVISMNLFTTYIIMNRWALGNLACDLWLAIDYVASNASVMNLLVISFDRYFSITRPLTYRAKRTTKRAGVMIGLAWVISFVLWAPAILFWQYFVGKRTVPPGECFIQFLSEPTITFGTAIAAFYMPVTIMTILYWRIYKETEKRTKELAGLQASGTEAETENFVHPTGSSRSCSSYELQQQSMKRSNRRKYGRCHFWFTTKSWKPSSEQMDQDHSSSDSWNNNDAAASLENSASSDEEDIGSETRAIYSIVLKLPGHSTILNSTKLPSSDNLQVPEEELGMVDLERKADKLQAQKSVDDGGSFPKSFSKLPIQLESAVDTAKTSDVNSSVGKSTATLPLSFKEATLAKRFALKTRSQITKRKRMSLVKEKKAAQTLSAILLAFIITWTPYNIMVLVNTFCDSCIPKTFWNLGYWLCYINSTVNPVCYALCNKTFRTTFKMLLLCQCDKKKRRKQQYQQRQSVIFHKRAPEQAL
smiles,measurement,setting,value
C[N+]1=C(/C=C/C=C/C=C2/N(CCCCCC(=O)NCCCCC3CCN(CC(=O)N4c5ccccc5NC(=O)c5ccccc54)CC3)c3ccccc3C2(C)C)C(C)(C)c2ccccc21,pKi,[1],6.92
same,pKi,[2],7.27
same,pKi,[3],6.20
same,pKi,[4],7.17
same,pKi,[5],6.54
CC1(C)C(/C=C/C=C/C=C2/N(CCCCCC(=O)NCc3cc(C(=O)NCCNC(=O)CCc4cn(CCCCC5CCN(CC(=O)N6c7ccccc7NC(=O)c7ccccc76)CC5)cn4)cc(C(=O)NCCNC(=O)CCc4cn(CCCCC5CCN(CC(=O)N6c7ccccc7NC(=O)c7ccccc76)CC5)cn4)c3)c3ccccc3C2(C)C)=[N+](CCCCS(=O)(=O)[O-])c2ccccc21,pKi,[2],8.85
Cc1cc(/C=C/C=C/c2ccc(N(C)C)cc2)cc(C)[n+]1CCN1CCN(CCCCC2CCN(CC(=O)N3c4ccccc4NC(=O)c4ccccc43)CC2)CC1,pKi,[1],7.86
same,pKi,[2],8.52
same,pKi,[3],6.83
same,pKi,[4],8.02
same,pKi,[5],6.41
Cc1cc(/C=C/C=C/c2ccc(N(C)C)cc2)cc(C)[n+]1CCCCC1CCN(CC(=O)N2c3ccccc3NC(=O)c3ccccc32)CC1,pKi,[1],7.51
same,pKi,[2],7.77
same,pKi,[3],7.07
same,pKi,[4],7.79
same,pKi,[5],6.70
CC1(C)C(/C=C/C=C/C=C2/N(CCCCCC(=O)NCc3cc(C(=O)NCCN4CCC(N5CCC(n6c(=O)[nH]c7ccccc76)CC5)CC4)cc(C(=O)NCCN4CCN(CCCCC5CCN(CC(=O)N6c7ccccc7NC(=O)c7ccccc76)CC5)CC4)c3)c3ccc(S(=O)(=O)[O-])cc3C2(C)C)=[N+](CCCCS(=O)(=O)O)c2ccccc21.O=C(O)C(F)(F)F.O=C(O)C(F)(F)F.O=C(O)C(F)(F)F.O=C(O)C(F)(F)F,pKi,[1],8.64
same,pKi,[2],9.59
same,pKi,[3],7.66
same,pKi,[4],8.59
same,pKi,[5],7.51
same,pKd,[6],9.19
same,Activity,[7],10%
same,Retention_time,[8],18 min
NCCNC(=O)CCc1cn(CCCCC2CCN(CC(=O)N3c4ccccc4NC(=O)c4ccccc43)CC2)cn1,pKi,[2],9.23
NCCN1CCN(CCCCC2CCN(CC(=O)N3c4ccccc4NC(=O)c4ccccc43)CC2)CC1,pKi,[1],8.23
same,pKi,[2],9.74
same,pKi,[3],6.84
same,pKi,[4],9.35
same,pKi,[5],6.63
CC1(C)C(/C=C/C=C/C=C2/N(CCCCCC(=O)NCCCCC3CCN(CC(=O)N4c5ccccc5NC(=O)c5ccccc54)CC3)c3ccccc3C2(C)C)=[N+](CCCCS(=O)(=O)[O-])c2ccccc21,pKi,[1],6.46
same,pKi,[2],6.85
same,pKi,[3],6.06
same,pKi,[4],6.70
same,pKi,[5],6.06
NCc1cc(C(=O)NCCNC(=O)CCc2cn(CCCCC3CCN(CC(=O)N4c5ccccc5NC(=O)c5ccccc54)CC3)cn2)cc(C(=O)NCCNC(=O)CCc2cn(CCCCC3CCN(CC(=O)N4c5ccccc5NC(=O)c5ccccc54)CC3)cn2)c1,pKi,[2],9.57
C[N+]1=C(/C=C/C=C/C=C2/N(CCCCCC(=O)NCCN3CCN(CCCCC4CCN(CC(=O)N5c6ccccc6NC(=O)c6ccccc65)CC4)CC3)c3ccccc3C2(C)C)C(C)(C)c2ccccc21,pKi,[1],7.82
same,pKi,[2],8.35
same,pKi,[3],7.07
same,pKi,[4],7.73
same,pKi,[5],7.16
NCCCCC1CCN(CC(=O)N2c3ccccc3NC(=O)c3ccccc32)CC1,pKi,[2],7.97
CC1(C)C(/C=C/C=C/C=C2/N(CCCCCC(=O)NCCNC(=O)CCc3cn(CCCCC4CCN(CC(=O)N5c6ccccc6NC(=O)c6ccccc65)CC4)cn3)c3ccccc3C2(C)C)=[N+](CCCCS(=O)(=O)[O-])c2ccccc21,pKi,[2],9.03
CC1(C)C(/C=C/C=C/C=C2/N(CCCCCC(=O)NCCN3CCN(CCCCC4CCN(CC(=O)N5c6ccccc6NC(=O)c6ccccc65)CC4)CC3)c3ccccc3C2(C)C)=[N+](CCCCS(=O)(=O)[O-])c2ccccc21,pIC50,[9],7.31
same,pKi,[1],8.00
same,pKi,[2],8.87
same,pKi,[3],7.17
same,pKi,[4],8.40
same,pKi,[5],6.85
same,pIC50,[10],7.22
same,pIC50,[11],7.04
same,Activity,[12],inactive
same,pKd,[6],8.70
same,Kd,[6]; read-out: pKd (converted),2.57 nM
same,pKd,[13]; read-out: Kd,7.97
same,Kd,[13]; read-out: pKd (converted),8.71 nM
same,Activity,[7],10%
